Reference: ChEMBL document CHEMBL1139875, “Discovery of 4-aminobutyric acid derivatives possessing anticonvulsant and antinociceptive activities: a hybrid pharmacophore approach” (2007)
Active and inactive are the calls of the source. The calls are words filed in the database; no cut-off is given here.

Assays:
Mus musculus [1] = assay: Anticonvulsant activity in Swiss Albino mouse at 300 mg/kg, ip after 4 hrs by MES test; format: functional, organism-based; design: dose 300 mg/kg
How it was run: (§1)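 Mice (Swiss, 20-25 g) given i.p. doses of 30, 100 and 300 mg/kg under ADD program protocols, three per group, examined at 0.5 and 4 h in MES, scPTZ, scSTY or scPIC seizure tests. Value is the minimum dose protecting half or more of the mice.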

Mus musculus [2] = assay: Anticonvulsant activity in Swiss Albino mouse at 300 mg/kg, ip after 0.5 hr by scPTZ test; format: functional, organism-based; design: dose 300 mg/kg; how it was run: as §1
Mus musculus [3] = assay: Analgesic activity in Swiss Albino mouse assessed as number of acetic acid-induced writhing per 30 min after 100 mg/kg, ip; format: functional; settings: route intraperitoneal
How it was run: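 Mice in groups of six dosed i.p. at 100 mg/kg, controls receiving 30% v/v PEG 400 in water. Writhing induced by i.p. 0.1 mL of 3% v/v acetic acid 1 h after drug. Writhes (abdominal stretch with at least one hind limb extended) counted over 30 min; % inhibition calculated. Mean ± SEM, Student's t test.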

Rattus norvegicus [4] = assay: Effect on spontaneous pain in Sprague-Dawley rat CCI model assessed as duration of paw withdrawal at 100 mg/kg, ip after 0.5 hr; format: functional; settings: route intraperitoneal
How it was run: (§2)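 CCI rats (n = 4) dosed 100 mg/kg i.p. (vehicle 30% v/v PEG 400 in water). After 10 min acclimatization in a cage 5 cm above ground, cumulative time the ipsilateral paw was held off the floor over 5 min recorded, excluding locomotion lifts. Mean ± SEM; ANOVA/Bonferroni versus predrug.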

Rattus norvegicus [5] = assay: Effect on spontaneous pain in Sprague-Dawley rat CCI model assessed as duration of paw withdrawal at 100 mg/kg, ip after 1 hr; format: functional; settings: route intraperitoneal; how it was run: as §2
Rattus norvegicus [6] = assay: Effect on spontaneous pain in Sprague-Dawley rat CCI model assessed as duration of paw withdrawal at 100 mg/kg, ip after 1.5 hrs; format: functional; settings: route intraperitoneal
How it was run: (§3)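 Unilateral CCI of sciatic nerve (Bennett and Xie) in Sprague-Dawley rats under i.p. pentobarbital sodium (65 mg/kg). Spontaneous pain is scored over 5 min after 10 min acclimatization, as cumulative time the ipsilateral paw is held off the floor. Paw lifts from locomotion or repositioning are excluded. Drug is given at 100 mg/kg i.p. with 30% v/v PEG 400 vehicle. Mean ± SEM, n = 4, compared with predrug by ANOVA/Bonferroni.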

Rattus norvegicus [7] = assay: Effect on spontaneous pain in Sprague-Dawley rat CCI model assessed as duration of paw withdrawal at 100 mg/kg, ip after 2 hrs; format: functional; settings: route intraperitoneal; how it was run: as §3
Rattus norvegicus [8] = assay: Anti-dynamic allodynia effect in Sprague-Dawley rat SNL model assessed as latency to paw withdrawal 100 mg/kg, ip after 1.5 hrs; format: functional; settings: route intraperitoneal
How it was run: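 Left L5 spinal nerve ligation rats, tested preoperatively and 9 days postoperatively, then given 100 mg/kg i.p. (vehicle 30% v/v PEG 400 in water). After 10 min acclimatization, plantar surface of affected paw stroked mildly with a cotton-bud; paw lift response recorded. n = 4; retested 0.5-2.5 h post-dose.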

Rattus norvegicus [9] = assay: Effect on spontaneous pain in Sprague-Dawley rat CCI model assessed as duration of paw withdrawal at 100 mg/kg, ip after 2.5 hrs; format: functional; settings: route intraperitoneal; how it was run: as §3
Rattus norvegicus [10] = assay: Antihyperalgesic effects in Sprague-Dawley rat CCI model assessed as duration of paw withdrawal at 100 mg/kg, ip after 0.5 hr; format: functional; settings: route intraperitoneal
Rattus norvegicus [11] = assay: Antihyperalgesic effects in Sprague-Dawley rat CCI model assessed as duration of paw withdrawal at 100 mg/kg, ip after 1 hr; format: functional; settings: route intraperitoneal
Rattus norvegicus [12] = assay: Antihyperalgesic effects in Sprague-Dawley rat CCI model assessed as duration of paw withdrawal at 100 mg/kg, ip after 1.5 hrs; format: functional; settings: route intraperitoneal
Rattus norvegicus [13] = assay: Antihyperalgesic effects in Sprague-Dawley rat CCI model assessed as duration of paw withdrawal at 100 mg/kg, ip after 2 hrs; format: functional; settings: route intraperitoneal
Rattus norvegicus [14] = assay: Antihyperalgesic effects in Sprague-Dawley rat CCI model assessed as duration of paw withdrawal at 100 mg/kg, ip after 2.5 hrs; format: functional; settings: route intraperitoneal
Rattus norvegicus [15] = assay: Effect on spontaneous pain in Sprague-Dawley rat SNL model assessed as duration of paw withdrawal at 100 mg/kg, ip after 1 hr; format: functional; settings: route intraperitoneal
How it was run: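 Rats underwent left L5 spinal nerve ligation (Kim and Chung) under i.p. pentobarbital (65 mg/kg). Spontaneous pain is recorded for 5 min after 10 min acclimatization, as cumulative duration the ipsilateral paw is lifted, excluding locomotor lifts. Dosing is 100 mg/kg i.p. in 30% v/v PEG 400/water, with testing at 0.5–2.5 h. Four rats, mean ± SEM versus predrug, one-way ANOVA with Bonferroni.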

Rattus norvegicus [16] = assay: Antihyperalgesic effects in Sprague-Dawley rat SNL model assessed as duration of paw withdrawal at 100 mg/kg, ip after 0.5 hr, ip; format: functional; settings: route intraperitoneal
How it was run: (§4)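 L5 SNL rats (n = 4), dosed 100 mg/kg i.p. (vehicle 30% v/v PEG 400 in water). Pin-prick to midplantar ipsilateral left hindpaw; withdrawal duration, mean of three responses; ≥2 s defined abnormal. Mean ± SEM; one-way ANOVA with Bonferroni versus predrug.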

Rattus norvegicus [17] = assay: Antihyperalgesic effects in Sprague-Dawley rat SNL model assessed as duration of paw withdrawal at 100 mg/kg, ip after 1 hr, ip; format: functional; settings: route intraperitoneal; how it was run: as §4
Rattus norvegicus [18] = assay: Antihyperalgesic effects in Sprague-Dawley rat SNL model assessed as duration of paw withdrawal at 100 mg/kg, ip after 1.5 hrs, ip; format: functional; settings: route intraperitoneal; how it was run: as §4
Rattus norvegicus [19] = assay: Antihyperalgesic effects in Sprague-Dawley rat SNL model assessed as duration of paw withdrawal at 100 mg/kg, ip after 2.5 hrs, ip; format: functional; settings: route intraperitoneal; how it was run: as §4
Rattus norvegicus [20] = species: Rattus norvegicus; assay: Anti-dynamic allodynic effect in Sprague-Dawley rat CCI model assessed as latency to paw withdrawal after 0.5 hr; format: functional
How it was run: (§5)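 Rats with sciatic nerve chronic constriction injury (pentobarbital 65 mg/kg i.p. anaesthesia), baseline and day 9 testing, then drug per randomization table. After 10 min acclimatization, affected plantar surface stroked mildly with a cotton-bud; paw lift recorded. n = 4; retested 0.5-2.5 h post-dose.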

Rattus norvegicus [21] = species: Rattus norvegicus; assay: Anti-dynamic allodynic effect in Sprague-Dawley rat CCI model assessed as latency to paw withdrawal after 1 hr; format: functional; how it was run: as §5
Rattus norvegicus [22] = species: Rattus norvegicus; assay: Anti-dynamic allodynic effect in Sprague-Dawley rat CCI model assessed as latency to paw withdrawal after 1.5 hr; format: functional; how it was run: as §5
Rattus norvegicus [23] = species: Rattus norvegicus; assay: Anti-dynamic allodynic effect in Sprague-Dawley rat CCI model assessed as latency to paw withdrawal after 2 hr; format: functional; how it was run: as §5
Rattus norvegicus [24] = species: Rattus norvegicus; assay: Anti-dynamic allodynic effect in Sprague-Dawley rat CCI model assessed as latency to paw withdrawal after 2.5 hr; format: functional; how it was run: as §5
Rattus norvegicus [25] = assay: Anti-cold allodynia effect in Sprague-Dawley rat CCI model assessed as duration of paw withdrawal at 100 mg/kg, ip after 0.5 hr; format: functional; settings: route intraperitoneal
How it was run: (§6)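 CCI by sciatic nerve ligation under pentobarbital (65 mg/kg i.p.). Rats tested at baseline and 9 days post-surgery; those with allodynia dosed i.p. 100 mg/kg, vehicle 30% v/v PEG 400 in water. Acetone (100-200 µL) misted on midplantar affected paw; withdrawal duration recorded, three samples averaged, at least 3 min apart; n = 4.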

Rattus norvegicus [26] = assay: Anti-cold allodynia effect in Sprague-Dawley rat CCI model assessed as duration of paw withdrawal 100 mg/kg, ip after 1 hr; format: functional; settings: route intraperitoneal; how it was run: as §6

SMILES: CN(C)c1ccc(/C=N/NC(=O)NCCCC(=O)O)cc1
- Activity (Mus musculus [1]): inactive
- Activity (Mus musculus [2]): inactive
- Activity (Mus musculus [3]): 13
- Activity (Rattus norvegicus [4]): 47.2 s
- Activity (Rattus norvegicus [5]): 48.8 s
- Activity (Rattus norvegicus [6]): 38.2 s
- Activity (Rattus norvegicus [7]): 11.9 s
- Activity (Rattus norvegicus [8]): 7.3 s
- Activity (Rattus norvegicus [9]): 5.2 s
- Activity (Rattus norvegicus [10]): 17.4 s
- Activity (Rattus norvegicus [11]): 13.1 s
- Activity (Rattus norvegicus [12]): 9.7 s
- Activity (Rattus norvegicus [13]): 5.8 s
- Activity (Rattus norvegicus [14]): 4.8 s
- Activity (Rattus norvegicus [15]): 21.2 s
- Activity (Rattus norvegicus [16]): 4.7 s
- Activity (Rattus norvegicus [17]): 5.8 s
- Activity (Rattus norvegicus [18]): 5.5 s
- Activity (Rattus norvegicus [19]): 5.8 s
- Activity (Rattus norvegicus [20]): 10.9 s
- Activity (Rattus norvegicus [21]): 10.9 s
- Activity (Rattus norvegicus [22]): 10.3 s
- Activity (Rattus norvegicus [23]): 8.2 s
- Activity (Rattus norvegicus [24]): 8.4 s
- Activity (Rattus norvegicus [25]): 28.1 s
- Activity (Rattus norvegicus [26]): 19.7 s
